Sampled rows, rich in hits. Any-hit rate of the full collection: about 2.3%.
mABHD4 FP: ABHD4 inhibitors, primary screen, biochemical, fluorescence polarization, mouse; AID 720543, 2013; purified mABHD4, FP-Rh probe fluorescence polarization; (Lyso)-N-acylphosphatidylethanolamine lipase (Mus musculus), Q8VD66; actives 0.54% (n = 370,000); inhibition, % at 8.92 µM;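 active = inhibition exceeding the mean over every tested compound plus 3 SD, cut at about 30% in these data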;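 also: 0% = plate median of compound wells and 100% = S159A mutant with DMSO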
Target sequence (Q8VD66 whole entry, looked up): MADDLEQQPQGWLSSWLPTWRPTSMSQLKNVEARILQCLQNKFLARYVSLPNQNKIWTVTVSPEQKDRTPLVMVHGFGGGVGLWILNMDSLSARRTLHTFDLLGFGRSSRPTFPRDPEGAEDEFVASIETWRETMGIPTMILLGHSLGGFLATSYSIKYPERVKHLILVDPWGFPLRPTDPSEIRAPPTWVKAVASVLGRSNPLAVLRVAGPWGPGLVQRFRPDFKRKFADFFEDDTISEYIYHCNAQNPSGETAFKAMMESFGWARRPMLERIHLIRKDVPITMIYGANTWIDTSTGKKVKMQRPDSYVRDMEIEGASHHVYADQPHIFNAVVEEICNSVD
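Doses – 8.92 µM, single dose · Material – wild-type mouse ABHD4 protein · Replication – single well per compound (singlicate) · Measure – percent inhibition of probe binding, normalized to plate controls · Schedule – 45 min compound pre-incubation plus 60 min probe step, 25 °C · Detection – fluorescence polarization with parallel and perpendicular emission, 525/598 nm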
pPAFAH FP inh: pPAFAH enzyme inhibitors, primary screen, biochemical, fluorescence polarization, human; inhibition, % at 3.39 µM; AID 463082, 2010; recombinant pPAFAH, FP-rhodamine probe fluorescence polarization; Platelet-activating factor acetylhydrolase (Homo sapiens), Q13093; actives 1.5% (n = 330,000);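 active = inhibition above the mean inhibition across the screen plus 3 SD, cut at about 25% in these data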;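 also: inhibitors block binding of the rhodamine activity-based probe so polarization drops; 0% = enzyme with DMSO and 100% = wells lacking pPAFAH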
SIAE inh: human SIAE inhibitors, primary screen, biochemical, fluorescence polarization, FP-Rh probe, 1536-well HTS | actives 0.69% (n = 370,000) | Sialate O-acetylesterase (Homo sapiens), Q9HAT2 | inhibition, % at 9.66 µM | SIAE FP-Rh probe binding;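 active = inhibition above a cutoff: mean of compounds within the control limits plus 3 SD of those, cut at about 17% in these data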;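 also: 0% = plate median of compound wells and 100% = probe without SIAE protein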
TCR CD3 inh: inhibitors of human TCR-CD3 interaction, primary screen, biochemical, fluorescence, TAMRA-labeled TCR probe; T-cell receptor (TCR); inhibition, % at 9.4 µM; actives 0.37% (n = 360,000); AID 651800, 2012; in the data active = inhibition above about 19%;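 also: recombinant mutant TCR 2C K166C tagged with TAMRA read by polarization; 0% = receptor in buffer alone and 100% = receptor with positive control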
HTRA1 inh: HTRA1 serine protease inhibitors, primary screen, biochemical, fluorescence polarization, HTS; Q92743; recombinant HTRA1, FP-rhodamine activity-based probe; inhibition, % at 5.96 µM; actives 0.5% (n = 340,000); AID 504803, 2011; in the data active = inhibition above about 36%;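 also: 0% = enzyme with DMSO and 100% = wells lacking enzyme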
mABHD4 conf: ABHD4 inhibitors, retest, confirmation, biochemical, fluorescence polarization, mouse; shares compounds with mABHD4 FP; purified mABHD4, FP-Rh probe fluorescence polarization; inhibition, % at 8.92 µM; actives 55% (n = 1,800); AID 720658, 2013;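 active = mean inhibition across replicates above the hit cutoff set in the primary screen, cut at about 30% in these data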;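 also: 0% = wild-type ABHD4 with DMSO and 100% = catalytically dead S159A mutant with DMSO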
An asterisk follows results filed as active.

For COc1ccc(CCNS(=O)(=O)c2c(C)n[nH]c2C)cc1 the results were mABHD4 FP 5.2 and SIAE inh 1.6.
`CCSC1=N/C(=C\c2ccc(-c3ccccc3[N+](=O)[O-])o2)C(=O)S1` gave mABHD4 FP 37.1*, pPAFAH FP inh 17.9, SIAE inh 11.1, TCR CD3 inh -3.0, HTRA1 inh 14.4 and mABHD4 conf 16.1.
Screening O=C(COC(=O)c1cc(Cl)ccc1Cl)NC1CCCC1 returned mABHD4 FP -5.6, pPAFAH FP inh 4.5, SIAE inh 9.5, TCR CD3 inh -2.6 and HTRA1 inh -4.2.
C=CCOc1ccc(C=NNc2ccc(S(=O)(=O)Nc3ccccc3C(=O)O)cc2[N+](=O)[O-])cc1OC was read as mABHD4 FP 50.1*, pPAFAH FP inh 36.8*, SIAE inh 11.4, TCR CD3 inh 15.9, HTRA1 inh 26.4 and mABHD4 conf 59.1*.
For CCOc1ccc(C(N)=O)cc1OC the results were mABHD4 FP -10.1, pPAFAH FP inh 0.5, SIAE inh -5.7, TCR CD3 inh -5.3 and HTRA1 inh 10.4.
`O=C(NNC(=O)c1cc(O)c(O)c(O)c1)NC1CCCCC1` gave mABHD4 FP 30.6*, pPAFAH FP inh 8.8, SIAE inh -2.9, TCR CD3 inh 3.5, HTRA1 inh 23.9 and mABHD4 conf 16.2.
For C(=N\Nc1nc2ccccc2[nH]1)/c1ccccn1 the results were mABHD4 FP 33.7*, SIAE inh 2.6, TCR CD3 inh -6.5, HTRA1 inh 33.9 and mABHD4 conf 32.4*.
Screening Cc1oc2ccc(OC(=O)N3CCOCC3)cc2c1C(=O)OC(C)C returned mABHD4 FP 58.9*, pPAFAH FP inh 13.1, SIAE inh -0.4, TCR CD3 inh 5.4, HTRA1 inh -3.0 and mABHD4 conf 54.4*.
Screening Cc1ccc(-n2nc(C(=O)c3ccccc3)n3c(=O)c(Cc4ccccc4)nnc23)cc1 returned mABHD4 FP -1.6, pPAFAH FP inh 20.7, SIAE inh -9.9, TCR CD3 inh 4.6 and HTRA1 inh -16.5.
For COc1ccccc1CNc1nc(NCCOc2ccccc2)c2sccc2n1 the results were mABHD4 FP 37.1*, SIAE inh 6.3, TCR CD3 inh 9.8 and mABHD4 conf 40.4*.
For Cc1oc(C)c2c(=O)ccc3c(c12)OC(N)=C(C#N)C3c1ccccc1 (stereo not drawn) the results were mABHD4 FP 14.9, pPAFAH FP inh 13.2, SIAE inh 6.4, TCR CD3 inh -9.3 and HTRA1 inh 24.0.
Clc1ccc(/C=N/c2c(-c3ccco3)nc3ccccn23)cc1 was read as mABHD4 FP 40.9*, pPAFAH FP inh 21.3, SIAE inh 11.6, TCR CD3 inh 4.0, HTRA1 inh 34.4 and mABHD4 conf 11.9.
CCNC(=S)NNC(=O)c1cnccn1 was read as mABHD4 FP 45.6*, SIAE inh 5.4 and mABHD4 conf 53.6*.
Cc1nn(-c2ccccc2)c(Cl)c1/C=N/Nc1ccc(Cl)c(C(=O)O)c1 was read as mABHD4 FP 5.3, pPAFAH FP inh 6.6, SIAE inh 6.4, TCR CD3 inh -2.0 and HTRA1 inh -0.6.
For CN(C)c1cccc(O)c1 the results were mABHD4 FP 51.1*, pPAFAH FP inh 8.5, SIAE inh 4.3, TCR CD3 inh 13.8, HTRA1 inh 16.2 and mABHD4 conf 4.9.
For CN(CC(=O)Nc1cccc(F)c1)C(=O)c1ccccc1CCc1ccccc1 the results were mABHD4 FP 36.0*, pPAFAH FP inh 3.8, SIAE inh 3.9, TCR CD3 inh 1.9, HTRA1 inh -36.8 and mABHD4 conf -20.0.
O=C(NC1CCCCC1)C(c1ccncc1)n1c(=O)c(-c2cc3ccccc3[nH]2)nc2ccccc21 (stereo not drawn) was read as mABHD4 FP 7.2, SIAE inh -4.6 and TCR CD3 inh -12.1.
For CCCc1cn(-c2ccc3c(c2)[C@]2(CC(=O)N(C)C2c2ccccc2)C(=O)N3CC(C)C)nn1 (stereo partly drawn) the results were mABHD4 FP 1.6 and SIAE inh 4.2.
`CCOC(=O)CCC(NC(=O)c1ccc(NCN2C(=O)c3ccccc3C2=O)cc1)C(=O)OCC` (stereo not drawn) gave mABHD4 FP -7.0, pPAFAH FP inh 0.8, SIAE inh -11.0, TCR CD3 inh -1.0 and HTRA1 inh -1.3.
Screening O=C(O)c1cc(-c2c[nH]c3ccccc23)nc2ccc3ccccc3c12 returned mABHD4 FP 30.8*, pPAFAH FP inh 5.5, SIAE inh -3.1, TCR CD3 inh 2.4, HTRA1 inh -10.5 and mABHD4 conf 16.4.
COC(=O)c1cc2c(c3c4cc(C#N)ccc4n(S(=O)(=O)c4ccc(C)cc4)c13)C(=O)N(C)C2 was read as mABHD4 FP 6.8, SIAE inh 4.5 and TCR CD3 inh 0.8.
For Cc1cc(NC(=O)CSc2nnnn2C)n(-c2ccccc2)n1 the results were mABHD4 FP 56.5*, pPAFAH FP inh -7.1, SIAE inh 4.0, TCR CD3 inh 5.7, HTRA1 inh -7.0 and mABHD4 conf -0.5.
`COc1ccccc1CCNC(=O)c1ccc(Br)s1` gave mABHD4 FP 118.5*, pPAFAH FP inh -2.6, SIAE inh -2.4, TCR CD3 inh -0.9, HTRA1 inh -11.9 and mABHD4 conf -12.4.
`N#C/C(=C\c1coc2ccccc2c1=O)C(N)=S` gave mABHD4 FP -8.0, pPAFAH FP inh -1.0, SIAE inh -17.6, TCR CD3 inh -12.9 and HTRA1 inh -9.6.
`COC[C@@H]1CCCN1c1cccc2c1S(=O)(=O)N1CC[C@@H](C1)O2` gave mABHD4 FP 4.9 and SIAE inh 0.6.
`Cc1ccc(CNc2nc(NCc3ccccc3)nc3ccsc23)c(C)c1` gave mABHD4 FP 34.9*, SIAE inh 11.2, TCR CD3 inh -2.3 and mABHD4 conf 47.2*.
For Cc1ccc([C@H]2C[C@@H](O)[C@H](n3cc(C4CC4)nn3)CN2CC2CCCCC2)cc1 the results were mABHD4 FP 2.6, SIAE inh -1.1, TCR CD3 inh 0.7 and HTRA1 inh -5.1.
